Measured values: ChEMBL document CHEMBL1944618, “Synthesis and antifungal activity of a new series of 2-(1H-imidazol-1-yl)-1-phenylethanol derivatives” (Eur J Med Chem, 2012)
≈ marks a conversion by molar mass, not a printed value.

Key:
[1] = tested on: Candida albicans; experiment: Antifungal activity against Candida albicans ATCC 24433 after 48 hrs by M27-A3 CLSI method; format: functional
In short: (§1)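 Broth microdilution in RPMI 1640, two-fold serial dilutions, final test range 0.125–64 µg mL-1 (fluconazole reference 0.0078–128 µg mL-1). Inoculum 1.0×10^3–1.5×10^3 cells mL-1 from yeasts grown 24 h at 35 °C on Sabouraud dextrose agar. Incubation 35 °C, read at 48 h. MIC = lowest concentration giving >50% turbidity decrease versus growth control. Run three times in triplicate. C. parapsilosis ATCC22019 served as QC.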

[2] = tested on: Candida tropicalis; experiment: Antifungal activity against Candida tropicalis DSM11953 after 48 hrs by M27-A3 CLSI method
[3] = tested on: Candida parapsilosis; experiment: Antifungal activity against Candida parapsilosis DSM 11224 after 48 hrs by M27-A3 CLSI method; format: functional; in short: as §1
[4] = tested on: Pichia kudriavzevii; experiment: Antifungal activity against Candida krusei PMC 0613 after 48 hrs by M27-A3 CLSI method; format: functional; in short: as §1
[5] = tested on: Candida parapsilosis; experiment: Antifungal activity against Candida parapsilosis ATCC 22019 after 48 hrs by M27-A3 CLSI method; format: functional; conditions: Lodderomyces parapsilosis, ATCC 22019, 48 h; in short: as §1
[6] = tested on: Candida tropicalis; experiment: Antifungal activity against Candida tropicalis PMC 0910 after 48 hrs by M27-A3 CLSI method; format: functional; conditions: PMC 0910, 48 h; in short: as §1
[7] = tested on: Candida; experiment: Antifungal activity against Candida sp. after 48 hrs by M27-A3 CLSI method; format: functional; in short: as §1
[8] = tested on: Candida albicans; experiment: Antifungal activity against Candida albicans ATCC 10231 after 48 hrs by M27-A3 CLSI method; format: functional; conditions: ATCC 10231, 48 h; in short: as §1
[9] = tested on: Nakaseomyces glabratus; experiment: Antifungal activity against Candida glabrata PMC 0805 after 48 hrs by M27-A3 CLSI method; format: functional; conditions: PMC 0805, 48 h; in short: as §1
[10] = tested on: Candida albicans; experiment: Antifungal activity against Candida albicans ATCC 76615 after 48 hrs by M27-A3 CLSI method; format: functional; conditions: ATCC 76615, 48 h; in short: as §1
[11] = tested on: Candida tropicalis; experiment: Antifungal activity against Candida tropicalis DSM 11953 after 48 hrs by M27-A3 CLSI method; format: functional; conditions: DSM 11953, 48 h; in short: as §1
[12] = tested on: Candida albicans; experiment: Antifungal activity against Candida albicans ATCC 3153 after 48 hrs by M27-A3 CLSI method; format: functional; conditions: ATCC 3153, 48 h; in short: as §1
[13] = tested on: Pichia kudriavzevii; experiment: Antifungal activity against Candida krusei DSM 6128 after 48 hrs by M27-A3 CLSI method; format: functional; conditions: DSM 6128, 48 h; in short: as §1
[14] = tested on: Candida albicans; experiment: Antifungal activity against Candida albicans after 48 hrs by M27-A3 CLSI method; format: functional; in short: as §1
[15] = Candida albicans, ATCC 24433, 48 h, read-out: MIC
[16] = Lodderomyces parapsilosis, DSM 11224, 48 h, read-out: MIC
[17] = Pichia kudriavzevii, PMC 0613, 48 h, read-out: MIC

Compound	MIC [5]	MIC [1, 15]	MIC [6]	MIC [7]	MIC50 [7]	MIC90 [7]	MIC [8]	MIC [9]	MIC [10]	MIC [11]	MIC [12]	MIC [13]	MIC [3, 16]	MIC [4, 17]	MIC [14]	MIC50 [14]	MIC90 [14]	other results
O=C(OC(Cn1ccnc1)c1ccccc1)c1ccc(-c2ccccc2)cc1 (single isomer, unassigned; (+))																		MIC [1]: 33.7 µg/mL (≈ 91.5 µM); MIC [2]: 26.67 µg/mL (≈ 72.4 µM); MIC [3]: 26.67 µg/mL (≈ 72.4 µM); MIC [4]: 21.33 µg/mL (≈ 57.9 µM)
O=C(OC(Cn1ccnc1)c1ccccc1)c1ccc(C(F)(F)F)cc1 (racemic)	64 µg/mL (≈ 178 µM)	8 µg/mL (≈ 22.2 µM)	4 µg/mL (≈ 11.1 µM)	55.5 µg/mL (≈ 154 µM)	32 µg/mL (≈ 88.8 µM)	128 µg/mL (≈ 355 µM)	8 µg/mL (≈ 22.2 µM)	8 µg/mL (≈ 22.2 µM)	≥ 64 µg/mL	16 µg/mL (≈ 44.4 µM)	8 µg/mL (≈ 22.2 µM)	> 64 µg/mL	32 µg/mL (≈ 88.8 µM)	64 µg/mL (≈ 178 µM)	33.1 µg/mL (≈ 91.9 µM)	8 µg/mL (≈ 22.2 µM)	64 µg/mL (≈ 178 µM)	
Cl.O=C(OC(Cn1ccnc1)c1ccc(F)cc1)c1cccc(C(F)(F)F)c1 (racemic; 4b)	32 µg/mL	8 µg/mL	1 µg/mL	22.6 µg/mL	16 µg/mL	32 µg/mL	8 µg/mL	32 µg/mL	≥ 64 µg/mL	32 µg/mL	8 µg/mL	64 µg/mL	8 µg/mL	16 µg/mL	34.3 µg/mL	8 µg/mL	64 µg/mL	
OC(Cn1ccnc1)c1ccc(Cl)cc1 (racemic)	> 64 µg/mL	> 64 µg/mL	> 64 µg/mL	108 µg/mL (≈ 485 µM)	128 µg/mL (≈ 575 µM)	128 µg/mL (≈ 575 µM)	> 64 µg/mL	> 64 µg/mL	> 64 µg/mL	> 64 µg/mL	> 32 µg/mL	> 64 µg/mL	64 µg/mL (≈ 287 µM)	16 µg/mL (≈ 71.9 µM)	112 µg/mL (≈ 503 µM)	128 µg/mL (≈ 575 µM)	128 µg/mL (≈ 575 µM)	
CC(C)c1ccc(NC(=O)OC(Cn2ccnc2)c2ccc(Cl)cc2)cc1 (racemic)	> 64 µg/mL	16 µg/mL (≈ 41.7 µM)	> 64 µg/mL	115 µg/mL (≈ 299 µM)	128 µg/mL (≈ 333 µM)	128 µg/mL (≈ 333 µM)	4 µg/mL (≈ 10.4 µM)	> 64 µg/mL	> 64 µg/mL	> 64 µg/mL	16 µg/mL (≈ 41.7 µM)	> 64 µg/mL	> 64 µg/mL	> 64 µg/mL	60 µg/mL (≈ 156 µM)	64 µg/mL (≈ 167 µM)	128 µg/mL (≈ 333 µM)	
O=C(OC(Cn1ccnc1)c1ccc(F)cc1)c1ccc(-c2ccccc2)cc1 (single isomer, unassigned; (+))																		MIC [1]: 64 µg/mL (≈ 166 µM); MIC [2]: 32 µg/mL (≈ 82.8 µM); MIC [3]: 35.55 µg/mL (≈ 92 µM); MIC [4]: 64 µg/mL (≈ 166 µM)
O=C(COc1ccccc1)OC(Cn1ccnc1)c1ccc(Cl)cc1 (racemic)	32 µg/mL (≈ 89.7 µM)	2 µg/mL (≈ 5.61 µM)	4 µg/mL (≈ 11.2 µM)	51.3 µg/mL (≈ 144 µM)	16 µg/mL (≈ 44.8 µM)	128 µg/mL (≈ 359 µM)	4 µg/mL (≈ 11.2 µM)	16 µg/mL (≈ 44.8 µM)	> 64 µg/mL	> 64 µg/mL	16 µg/mL (≈ 44.8 µM)	> 64 µg/mL	8 µg/mL (≈ 22.4 µM)	16 µg/mL (≈ 44.8 µM)	67.7 µg/mL (≈ 190 µM)	64 µg/mL (≈ 179 µM)	128 µg/mL (≈ 359 µM)	
OC(Cn1ccnc1)c1ccc(F)cc1 (racemic)	> 64 µg/mL	> 64 µg/mL	16 µg/mL (≈ 77.6 µM)	104 µg/mL (≈ 504 µM)	128 µg/mL (≈ 621 µM)	128 µg/mL (≈ 621 µM)	> 64 µg/mL	16 µg/mL (≈ 77.6 µM)	> 64 µg/mL	> 64 µg/mL	32 µg/mL (≈ 155 µM)	> 64 µg/mL	> 64 µg/mL	64 µg/mL (≈ 310 µM)	101 µg/mL (≈ 491 µM)	128 µg/mL (≈ 621 µM)	128 µg/mL (≈ 621 µM)	
Cl.O=C(OC(Cn1ccnc1)c1ccc(Cl)cc1)c1cccc(C(F)(F)F)c1 (racemic)	> 64 µg/mL	8 µg/mL	0.5 µg/mL	43.8 µg/mL	32 µg/mL	128 µg/mL	4 µg/mL	32 µg/mL	> 64 µg/mL	32 µg/mL	8 µg/mL	32 µg/mL	8 µg/mL	32 µg/mL	46.3 µg/mL	8 µg/mL	16 µg/mL	
